Assay results published in ChEMBL document CHEMBL3992547, “Antimicrobial activity of rhodanine-3-acetic acid derivatives” (Bioorg Med Chem, 2017).
In brackets after ≈: the same amount, converted by molar mass. Activity calls are given as the source filed them. The calls are words filed in the database; no cut-off is given here.

Tests used:
[1] = tested on: Mycobacterium kansasii; test: Antimycobacterial activity against Mycobacterium kansasii isolate 6509/96 after 21 days by micromethod; assay type: functional; conditions: isolate 6509/96, 504 h
[2] = tested on: Mycobacterium kansasii; test: Antimycobacterial activity against Mycobacterium kansasii isolate 235/80 after 21 days by micromethod; assay type: functional; conditions: isolate 235/80, 504 h
[3] = tested on: Pichia kudriavzevii; test: Antifungal activity against Candida krusei E28 after 24 to 48 hrs hrs by microdilution broth assay; assay type: functional
Summary of the method: (§1)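 Broth microdilution per CLSI M27-A3 and M38-A2 in RPMI 1640 with glutamine, buffered to pH 7.0 with MOPS. Compounds are diluted in DMSO. Final inoculum is 5 × 10³ CFU/mL for yeasts and 0.5–5 × 10⁴ CFU/mL for moulds. Plates are incubated in the dark at 35 °C in humid air and read visually and/or at 540 nm after 24 and 48 h. MIC is ≥80% growth reduction (IC₈₀) for yeasts and ≥50% (IC₅₀) for filamentous fungi.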

[4] = tested on: Trichosporon asahii; test: Antifungal activity against Trichosporon asahii 1188 after 48 hrs by microdilution broth assay; assay type: functional; conditions: Trichosporon asahii, 1188, 48 h; summary of the method: as §1
[5] = tested on: Escherichia coli; test: Antibacterial activity against Escherichia coli CCM 4517 incubated for 48 hrs under dark condition by microdilution broth assay; assay type: functional; conditions: CCM 4517, 48 h
Summary of the method: (§2)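 Broth microdilution per M07-A07, modified, in Mueller-Hinton broth adjusted to pH 7.4 (±0.2). Inoculum is prepared in sterile water to McFarland 0.5 (1.5 × 10⁸ CFU/mL). Plates are incubated in the dark at 35 °C in humid air. MIC is read after 24 and 48 h as at least 95% growth reduction versus control (IC₉₅).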

[6] = tested on: Staphylococcus aureus; test: Antibacterial activity against Staphylococcus aureus CCM 4516/08 incubated for 48 hrs under dark condition by microdilution broth assay; assay type: functional; conditions: CCM 4516/08, 48 h; summary of the method: as §2
[7] = tested on: Pseudomonas aeruginosa; test: Antibacterial activity against Pseudomonas aeruginosa CCM 1961 up to 500 uM incubated for 24 to 48 hrs under dark condition by microdilution broth assay; assay type: functional; summary of the method: as §2
[8] = tested on: Trichophyton mentagrophytes; test: Antifungal activity against Trichophyton mentagrophytes 445 after 72 hrs by microdilution broth assay; assay type: functional; conditions: Trichophyton mentagrophytes, 445, 72 h
Summary of the method: (§3)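 Broth microdilution per CLSI M38-A2 in RPMI 1640 with glutamine, buffered to pH 7.0 with MOPS, with DMSO as diluent. Final inoculum is 0.5–5 × 10⁴ CFU/mL. Plates are incubated in the dark at 35 °C in humid air and read visually and/or at 540 nm after 72 and 120 h. MIC is at least 50% growth reduction versus control.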

[9] = tested on: Mycobacterium kansasii; test: Antimycobacterial activity against Mycobacterium kansasii isolate 235/80 after 7 days by micromethod; assay type: functional; conditions: isolate 235/80, 168 h
[10] = tested on: Mycobacterium kansasii; test: Antimycobacterial activity against Mycobacterium kansasii isolate 6509/96 after 14 days by micromethod; assay type: functional; conditions: isolate 6509/96, 336 h
[11] = tested on: Candida tropicalis; test: Antifungal activity against Candida tropicalis 156 after 48 hrs by microdilution broth assay; assay type: functional; conditions: Candida tropicalis, 156, 48 h; summary of the method: as §1
[12] = tested on: Mycobacterium kansasii; test: Antimycobacterial activity against Mycobacterium kansasii isolate 235/80 after 14 days by micromethod; assay type: functional; conditions: isolate 235/80, 336 h
[13] = tested on: Candida albicans; test: Antifungal activity against Candida albicans ATCC 44859 after 48 hrs by microdilution broth assay; assay type: functional; conditions: ATCC 44859, 48 h; summary of the method: as §1
[14] = tested on: Mycobacterium tuberculosis; test: Antimycobacterial activity against Mycobacterium tuberculosis H37Rv 331/88 measured after 21 days by micromethod; assay type: functional; conditions: H37Rv 331/88, 504 h
[15] = tested on: Trichophyton mentagrophytes; test: Antifungal activity against Trichophyton mentagrophytes 445 after 120 hrs by microdilution broth assay; assay type: functional; conditions: Trichophyton mentagrophytes, 445, 120 h; summary of the method: as §3
[16] = tested on: Nakaseomyces glabratus; test: Antifungal activity against Candida glabrata 20/I after 48 hrs by microdilution broth assay; assay type: functional; summary of the method: as §1
[17] = tested on: Escherichia coli; test: Antibacterial activity against Escherichia coli CCM 4517 incubated for 24 hrs under dark condition by microdilution broth assay; assay type: functional; conditions: CCM 4517, 24 h; summary of the method: as §2
[18] = tested on: Staphylococcus epidermidis; test: Antibacterial activity against Staphylococcus epidermidis H 6966/08 incubated for 24 hrs under dark condition by microdilution broth assay; assay type: functional; conditions: H 6966/08, 24 h; summary of the method: as §2
[19] = tested on: Lichtheimia corymbifera; test: Antifungal activity against Absidia corymbifera 272 after 24 to 48 hrs hrs by microdilution broth assay; assay type: functional; summary of the method: as §1
[20] = tested on: Klebsiella pneumoniae; test: Antibacterial activity against Klebsiella pneumoniae D 11750/08 up to 500 uM incubated for 24 to 48 hrs under dark condition by microdilution broth assay; assay type: functional; summary of the method: as §2
[21] = Solubility of the compound in Sula's semisynthetic medium up to 1 mM; assay type: physicochemical
[22] = tested on: Klebsiella pneumoniae; test: Antibacterial activity against ESBL positive Klebsiella pneumoniae J 14368/08 up to 500 uM incubated for 24 to 48 hrs under dark condition by microdilution broth assay; assay type: functional; summary of the method: as §2
[23] = tested on: Aspergillus fumigatus; test: Antifungal activity against Aspergillus fumigatus 231 after 48 hrs by microdilution broth assay; assay type: functional; conditions: Aspergillus fumigatus, 231, 48 h; summary of the method: as §1
[24] = tested on: Enterococcus; test: Antibacterial activity against Enterococcus sp. J 14365/08 incubated for 48 hrs under dark condition by microdilution broth assay; conditions: J 14365/08, 48 h
[25] = tested on: Staphylococcus aureus; test: Antibacterial activity against methicillin-resistant Staphylococcus aureus H 5996/08 incubated for 24 hrs under dark condition by microdilution broth assay; assay type: functional; conditions: H 5996/08, 24 h
Summary of the method: (§4)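 Microdilution broth method modified per M07-A07, in Mueller-Hinton broth adjusted to pH 7.4 (±0.2). Inoculum made in sterile water to 0.5 McFarland (1.5 × 10⁸ CFU/mL). Plates incubated in the dark at 35 °C in a humid atmosphere, with reads at 24 and 48 h. MIC taken as at least 95% growth reduction (IC₉₅) versus control.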

[26] = tested on: Nakaseomyces glabratus; test: Antifungal activity against Candida glabrata 20/I after 24 hrs by microdilution broth assay; assay type: functional; summary of the method: as §1
[27] = tested on: Mycobacterium avium; test: Antimycobacterial activity against Mycobacterium avium 330/88 measured after 21 days by micromethod; assay type: functional; conditions: 330/88, 504 h
[28] = tested on: Mycobacterium kansasii; test: Antimycobacterial activity against Mycobacterium kansasii isolate 6509/96 after 7 days by micromethod; assay type: functional; conditions: isolate 6509/96, 168 h
[29] = tested on: Staphylococcus epidermidis; test: Antibacterial activity against Staphylococcus epidermidis H 6966/08 incubated for 48 hrs under dark condition by microdilution broth assay; assay type: functional; conditions: H 6966/08, 48 h; summary of the method: as §2
[30] = tested on: Trichosporon asahii; test: Antifungal activity against Trichosporon asahii 1188 after 24 hrs by microdilution broth assay; assay type: functional; conditions: Trichosporon asahii, 1188, 24 h; summary of the method: as §1
[31] = tested on: Mycobacterium tuberculosis; test: Antimycobacterial activity against Mycobacterium tuberculosis H37Rv 331/88 measured after 14 days by micromethod; assay type: functional; conditions: H37Rv 331/88, 336 h
[32] = tested on: Staphylococcus aureus; test: Antibacterial activity against Staphylococcus aureus CCM 4516/08 incubated for 24 hrs under dark condition by microdilution broth assay; assay type: functional; conditions: CCM 4516/08, 24 h; summary of the method: as §2
[33] = tested on: Staphylococcus aureus; test: Antibacterial activity against methicillin-resistant Staphylococcus aureus H 5996/08 incubated for 48 hrs under dark condition by microdilution broth assay; assay type: functional; conditions: H 5996/08, 48 h; summary of the method: as §4
[34] = tested on: Mycobacterium avium; test: Antimycobacterial activity against Mycobacterium avium 330/88 measured after 14 days by micromethod; assay type: functional; conditions: 330/88, 336 h
[35] = tested on: Candida tropicalis; test: Antifungal activity against Candida tropicalis 156 after 24 hrs by microdilution broth assay; assay type: functional; conditions: Candida tropicalis, 156, 24 h; summary of the method: as §1
[36] = tested on: Enterococcus; test: Antibacterial activity against Enterococcus sp. J 14365/08 incubated for 24 hrs under dark condition by microdilution broth assay; conditions: J 14365/08, 24 h
[37] = tested on: Aspergillus fumigatus; test: Antifungal activity against Aspergillus fumigatus 231 after 24 hrs by microdilution broth assay; assay type: functional; conditions: Aspergillus fumigatus, 231, 24 h; summary of the method: as §1
[38] = tested on: Candida albicans; test: Antifungal activity against Candida albicans ATCC 44859 after 24 hrs by microdilution broth assay; assay type: functional; conditions: ATCC 44859, 24 h; summary of the method: as §1

Compound: CC(=O)Oc1ccccc1/C=C1\SC(=S)N(CC(=O)O)C1=O
- MIC [1]: 62.5 µM (≈ 21.1 µg/mL)
- MIC [2]: 62.5 µM (≈ 21.1 µg/mL)
- Activity [3]: inactive
- MIC80 [4]: > 500 µM
- MIC95 [5]: > 500 µM
- MIC95 [6]: 62.5 µM (≈ 21.1 µg/mL)
- Activity [7]: inactive
- MIC50 [8]: 250 µM (≈ 84.3 µg/mL)
- MIC [9]: 62.5 µM (≈ 21.1 µg/mL)
- MIC [10]: 62.5 µM (≈ 21.1 µg/mL)
- MIC80 [11]: > 500 µM
- MIC [12]: 62.5 µM (≈ 21.1 µg/mL)
- MIC80 [13]: > 500 µM
- MIC [14]: 32 µM (≈ 10.8 µg/mL)
- MIC50 [15]: 500 µM (≈ 169 µg/mL)
- MIC80 [16]: > 500 µM
- MIC95 [17]: > 500 µM
- MIC95 [18]: 31.2 µM (≈ 10.5 µg/mL)
- Activity [19]: inactive
- Activity [20]: inactive
- solubility [21]: Soluble
- Activity [22]: inactive
- MIC50 [23]: > 500 µM
- MIC95 [24]: 125 µM (≈ 42.2 µg/mL)
- MIC95 [25]: 62.5 µM (≈ 21.1 µg/mL)
- MIC80 [26]: > 500 µM
- MIC [27]: 62.5 µM (≈ 21.1 µg/mL)
- MIC [28]: 62.5 µM (≈ 21.1 µg/mL)
- MIC95 [29]: 31.2 µM (≈ 10.5 µg/mL)
- MIC80 [30]: > 500 µM
- MIC [31]: 32 µM (≈ 10.8 µg/mL)
- MIC95 [32]: 62.5 µM (≈ 21.1 µg/mL)
- MIC95 [33]: 62.5 µM (≈ 21.1 µg/mL)
- MIC [34]: 62.5 µM (≈ 21.1 µg/mL)
- MIC80 [35]: > 500 µM
- MIC95 [36]: 62.5 µM (≈ 21.1 µg/mL)
- MIC50 [37]: > 500 µM
- MIC80 [38]: > 500 µM
